Peptide text beside a SMILES is read from it. * marks the point of attachment. Boc = CC(C)(C)OC(=O)*
Assays:
[1] = molecular target: Cytosol aminopeptidase (Sus scrofa) (UniProt P28839); assay: Compound was evaluated for the inhibition of Leucine aminopeptidase and the inhibition constant was determined after preincubating the enzyme and inhibitor
[2] = as above
[3] = molecular target: Cytosol aminopeptidase (Sus scrofa) (UniProt P28839); assay: as above; remark: listed apart in the source
[4] = molecular target: Cytosol aminopeptidase (Sus scrofa) (UniProt P28839); assay: Compound was evaluated for the inhibition of Leucine aminopeptidase from porcine kidney and the inhibition constant was determined after preincubating the enzyme and inhibitor
[5] = molecular target: Cytosol aminopeptidase (Homo sapiens, UniProt P28838); assay: Compound was evaluated for the inhibition of Leucine aminopeptidase and the inhibition constant was determined after preincubating the enzyme and inhibitor
Chain of Cytosol aminopeptidase (P28838 whole entry): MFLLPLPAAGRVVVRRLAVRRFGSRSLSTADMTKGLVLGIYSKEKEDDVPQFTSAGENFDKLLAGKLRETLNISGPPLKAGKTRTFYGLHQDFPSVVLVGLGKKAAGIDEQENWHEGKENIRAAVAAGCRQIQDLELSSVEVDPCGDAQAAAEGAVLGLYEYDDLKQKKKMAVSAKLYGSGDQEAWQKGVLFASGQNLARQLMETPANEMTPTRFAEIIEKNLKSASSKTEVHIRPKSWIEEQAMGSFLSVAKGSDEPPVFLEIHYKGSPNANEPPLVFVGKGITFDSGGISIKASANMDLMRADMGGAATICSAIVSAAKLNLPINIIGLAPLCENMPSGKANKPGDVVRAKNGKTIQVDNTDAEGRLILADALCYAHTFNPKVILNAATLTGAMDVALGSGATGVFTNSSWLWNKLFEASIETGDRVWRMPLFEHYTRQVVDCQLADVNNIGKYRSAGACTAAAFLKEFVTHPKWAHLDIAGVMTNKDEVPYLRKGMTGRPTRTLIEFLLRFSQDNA
Method in brief: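 For initial rates, enzyme was added to substrate plus inhibitor to start the reaction. For steady-state rates, enzyme was preincubated 15-20 min with inhibitor, then substrate was added. Double-reciprocal (Lineweaver-Burk) analysis was used.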

Chain of Cytosol aminopeptidase (Sus scrofa) (P28839 whole entry, looked up): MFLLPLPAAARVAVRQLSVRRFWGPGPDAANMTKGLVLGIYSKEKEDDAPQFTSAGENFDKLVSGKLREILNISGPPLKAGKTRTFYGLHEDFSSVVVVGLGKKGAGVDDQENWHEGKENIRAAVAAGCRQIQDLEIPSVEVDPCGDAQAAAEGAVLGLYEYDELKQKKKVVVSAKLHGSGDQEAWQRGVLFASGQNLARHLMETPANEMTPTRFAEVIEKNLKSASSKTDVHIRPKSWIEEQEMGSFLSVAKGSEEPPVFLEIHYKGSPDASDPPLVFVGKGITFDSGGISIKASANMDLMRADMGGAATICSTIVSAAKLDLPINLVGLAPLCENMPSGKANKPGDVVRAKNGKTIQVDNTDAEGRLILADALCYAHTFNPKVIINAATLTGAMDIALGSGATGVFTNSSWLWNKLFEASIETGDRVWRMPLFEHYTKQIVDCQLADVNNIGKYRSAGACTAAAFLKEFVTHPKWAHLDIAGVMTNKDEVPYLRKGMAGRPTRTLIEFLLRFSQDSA

**Q.** With CC(C)CCNC(=O)[C@@H](NC(=O)[C@@H](NC(=O)[C@H](O)[C@@H](N)CC(C)C)C(C)C)C(C)C [3-Amino-2-hydroxy-5-methyl-hexanoic acid {2-methyl-1-[2-methyl-1-(3-methyl-butylcarbamoyl)-propylcarbamoyl]-propyl}-amide] as the compound, how does the Ki [1] read?
**A.** 0.89 µM

**Q.** With CC(C)CC(N)C(O)C(=O)NC(C(=O)NC(CC(=O)O)C(=O)O)C(C)C (configuration not stated) [2-[2-(3-Amino-2-hydroxy-5-methyl-hexanoylamino)-3-methyl-butyrylamino]-succinic acid] as the compound, how does the Ki [2] read?
**A.** 1.24 µM

**Q.** With CC(C)C[C@@H](N)CC(=O)N[C@H](C(=O)N[C@H](C(=O)N[C@@H](CC(=O)O)C(=O)O)C(C)C)C(C)C [2-{2-[2-(3-Amino-5-methyl-hexanoylamino)-3-methyl-butyrylamino]-3-methyl-butyrylamino}-succinic acid] as the compound, how does the Ki [3] read?
**A.** 681 µM

**Q.** Which Ki [2] does the source give for CC(C)C[C@H](NC(=O)[C@@H](O)[C@H](N)CC(C)C)C(=O)O [2-(3-Amino-2-hydroxy-5-methyl-hexanoylamino)-4-methyl-pentanoic acid] here?
**A.** 0.12 µM

**Q.** Which Ki [4] does the source give for CC(C)CCNC(=O)[C@H](O)[C@@H](N)Cc1ccccc1 [3-Amino-2-hydroxy-N-(3-methyl-butyl)-4-phenyl-butyramide] here?
**A.** 0.5 µM

**Q.** For CC(C)CC(NC(=O)[C@H](C)[C@@H](N)Cc1ccccc1)C(=O)O (some centres not stated) [2-(3-Amino-2-methyl-4-phenyl-butyrylamino)-4-methyl-pentanoic acid], which Ki [5] is on record?
**A.** 3.78 µM

**Q.** With CC(C)[C@H](NC(=O)OC(C)(C)C)C(=O)N[C@H](C(=O)N[C@@H](CC(=O)O)C(=O)O)C(C)C [2-[2-(2-tert-Butoxycarbonylamino-3-methyl-butyrylamino)-3-methyl-butyrylamino]-succinic acid] (Boc-Val-Val-Asp-OH) as the compound, how does the Ki [4] read?
**A.** 1400 µM

— BindingDB's records for doi:10.1021/jm00370a001 (1984)
